Screening data as filed in PubChem.
This is a sample that favours compounds with a hit; in the whole collection about 2.4% have one here.
NPY Y2 blocker: antagonists of human neuropeptide Y receptor Y2. 0.99% of 140,000 active. NPY-Y2 expressing cells, antagonist mode. inhibition, % at 2.7 µM. P49146; in the data active = inhibition above about 17%;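 also: 0% = vehicle with agonist challenge and 100% = reference antagonist with challenge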
Target sequence (P49146 whole entry, looked up): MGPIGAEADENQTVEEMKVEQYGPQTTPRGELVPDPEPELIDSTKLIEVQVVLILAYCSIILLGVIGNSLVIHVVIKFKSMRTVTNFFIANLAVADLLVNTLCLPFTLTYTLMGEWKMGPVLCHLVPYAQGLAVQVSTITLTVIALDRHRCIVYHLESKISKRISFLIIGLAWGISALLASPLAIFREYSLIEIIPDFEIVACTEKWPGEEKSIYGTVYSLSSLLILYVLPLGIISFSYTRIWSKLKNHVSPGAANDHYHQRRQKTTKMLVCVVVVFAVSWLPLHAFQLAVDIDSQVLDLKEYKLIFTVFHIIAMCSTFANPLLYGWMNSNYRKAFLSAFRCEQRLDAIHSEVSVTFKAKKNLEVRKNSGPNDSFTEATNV
S1P4 agonist: activates the human S1P4 receptor | S1P4-expressing cell line, agonist reporter assay | activation, % at 4.98 µM | 0.35% of 220,000 active; in the data active = activation above about 11%;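 also: 0% = DMSO vehicle and 100% = reference agonist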
Target sequence (O95977 whole entry, looked up): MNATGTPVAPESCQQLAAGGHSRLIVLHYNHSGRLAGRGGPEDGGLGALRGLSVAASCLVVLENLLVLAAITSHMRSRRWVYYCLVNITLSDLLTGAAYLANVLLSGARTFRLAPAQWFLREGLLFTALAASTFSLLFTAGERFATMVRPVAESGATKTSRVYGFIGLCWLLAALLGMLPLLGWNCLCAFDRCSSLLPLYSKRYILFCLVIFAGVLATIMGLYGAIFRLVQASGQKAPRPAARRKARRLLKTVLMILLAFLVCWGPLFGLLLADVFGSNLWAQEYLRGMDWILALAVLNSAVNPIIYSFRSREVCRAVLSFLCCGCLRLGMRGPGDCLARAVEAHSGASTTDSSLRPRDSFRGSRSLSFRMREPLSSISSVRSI
NPY-Y2 PAM-ag: human NPY-Y2 potentiation or agonism, primary screen; P49146; cells expressing NPY-Y2, potentiator/agonist read-out; activation, % at 3.6 µM; 0.45% of 220,000 active; AID 1359; in the data active = activation above about 27%;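 also: cells stimulated with NPY near EC25 plus isoproterenol at EC100; 0% = vehicle plus submaximal agonist and 100% = vehicle plus saturating agonist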
NPY-Y1 PAM-ag: human NPY-Y1 potentiation or agonism, primary screen; P25929; NPY-Y1 expressing cells, potentiator/agonist activation; 0.37% of 220,000 active; activation, % at 3.6 µM; in the data active = activation above about 33%, passing the limit was not always enough;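 also: cells stimulated with NPY at EC10 then isoproterenol at EC100; 0% = low agonist plus stimulus and 100% = saturating agonist plus stimulus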
S1P4 antagonist: antagonists of human S1P4 receptor; O95977; S1P4-expressing cells, antagonist mode, reporter read-out; inhibition, % at 4.98 µM; 0.26% of 220,000 active; AID 1510; in the data active = inhibition above about 29%;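 also: 0% = wells stimulated with agonist and 100% = vehicle wells without agonist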
NPY-Y1 antag: NPY-Y1 (human) receptor antagonism; P25929; HEK293-CNG Y1 cells, membrane potential fluorescence; NPY at EC95, then isoproterenol; inhibition, % at 3.6 µM; AID 1040; 1% of 200,000 active;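 active = inhibition above the campaign mean inhibition of all tested compounds plus 3 SD, cut at about 20% in these data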;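 also: 0% = DMSO wells given NPY plus isoproterenol and 100% = isoproterenol alone without NPY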
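Benchmarks – high control isoproterenol alone, low control NPY with isoproterenol · Material – HEK293 Y1/CNG channel cell line · Times – dye 3 h, compound 60 min room temperature, stimulation 45 min · Probe or stimulus – NPY (25 nM), isoproterenol (1 µM), Ro 20-1724 (25 µM) · Evaluation – % inhibition of NPY effect · Signal – fluorescence, membrane potential probe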
NPY-Y2 pot conf: human NPY-Y2 potentiation or agonism, confirmation | shares compounds with NPY-Y2 PAM-ag | cell-based NPY-Y2 potentiator/agonist assay | activation, % at 3.6 µM | 20% of 450 active | AID 1539; in the data active = activation above about 33%
NPY-Y1 potentiator: NPY-Y1 potentiation or agonism as NPY-Y2 counter-screen | shares compounds with NPY-Y2 PAM-ag | Y1 HEK293-CNG cells, membrane potential fluorescence | activation, % at 3.6 µM | 20% of 450 active | AID 1651; in the data active = activation above about 45%;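 also: cells stimulated with submaximal NPY then isoproterenol with phosphodiesterase inhibitor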
NPY-Y1 agonist 2: counter-screen for NPY-Y2 potentiators: agonists of human NPY-Y1; shares compounds with NPY-Y2 PAM-ag; HEK293 Y1-CNGC, membrane potential fluorescence, agonism; activation, % at 3.6 µM; 37% of 450 active;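 active = activation above the mean of DMSO-only control wells plus 3 SD, cut at about 18% in these data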;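 also: cells stimulated with 1 µM isoproterenol plus the PDE inhibitor Ro 20-1724; 0% = isoproterenol with DMSO and no NPY and 100% = 40 nM NPY; Y1 agonists lower the membrane potential dye signal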
CNGC inh: blocks CNG channel activity, counter-screen for NPY-Y2 potentiators; shares compounds with NPY-Y2 PAM-ag; HEK293-CNG parental, isoproterenol cAMP, membrane potential fluorescence; inhibition, % at 3.6 µM; 32% of 450 active;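 active = inhibition above the control-well mean plus 3 SD of those wells, cut at about 22% in these data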;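 also: 0% = DMSO with isoproterenol and 100% = DMSO without isoproterenol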
Y2 agonist ctr: counter-screen for NPY-Y2 potentiators: agonists of human NPY-Y2; shares compounds with NPY-Y2 PAM-ag; HEK293 Y2/CNGC cells, membrane potential fluorescence, agonist mode; activation, % at 3.6 µM; 56% of 450 active;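 active = activation above the mean of solvent-only control wells plus 3 SD, cut at about 10% in these data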;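 also: cells stimulated by isoproterenol with no NPY added so direct agonism is tested; 0% = DMSO with isoproterenol alone and 100% = NPY at EC100 plus isoproterenol; agonism lowers probe fluorescence through less cAMP and CNG channel opening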
* hit, by the source's call; · = no result shown.

SMILES	NPY Y2 blocker	S1P4 agonist	NPY-Y2 PAM-ag	NPY-Y1 PAM-ag	S1P4 antagonist	NPY-Y1 antag	NPY-Y2 pot conf	NPY-Y1 potentiator	NPY-Y1 agonist 2	CNGC inh	Y2 agonist ctr
COc1ccc(Oc2ccc(/C=C/C(=O)c3ccc(O)cc3)cc2[N+](=O)[O-])cc1	2.1	1.4	37.7*	18.8	25.4	-4.5	16.1	33.9	23.4*	19.9	11.2*
O=C(Nc1cc(S(=O)(=O)N2CCCCC2)ccc1Cl)c1ccccc1NS(=O)(=O)c1ccc(F)cc1	2.5	0.1	42.2*	-59.1	-7.9	6.2	30.1	5.0	0.4	13.8	19.1*
NC(=O)c1ccc(N2CCN(S(=O)(=O)c3ccccc3)CC2)c([N+](=O)[O-])c1	·	0.7	31.1*	18.7	-12.5	7.5	-3.8	-42.8	-26.2	-10.1	-7.7
COc1ccc(OCC(O)CNC(=O)Nc2ccccc2)cc1 (configuration not stated)	·	-1.8	43.5*	16.4	-3.9	·	1.2	6.8	-5.0	1.8	2.8
CCCCNC(C(=O)Nc1ccc([N+](=O)[O-])cc1Br)c1ccccc1 (configuration not stated)	2.5	-1.0	0.0	-9.3	5.3	13.0	·	·	·	·	·
CCSc1nnc(NC(=O)CCNS(=O)(=O)c2cc(Br)cnc2N)s1	-4.0	0.6	28.1*	0.5	-6.4	0.8	11.0	3.2	24.3*	15.5	24.3*
COC(=O)c1c(NC(=O)c2cccnc2Cl)sc(C(=O)N(C)C)c1C	0.3	-0.7	-12.9	-9.2	-12.7	-1.2	·	·	·	·	·
COC(=O)/C(=C/c1cn(C(C)=O)c2ccccc12)[N+](=O)[O-]	·	0.4	60.5*	34.9	-7.1	·	18.0	31.6	24.6*	20.1	17.6*
O=C(COc1ccccc1[N+](=O)[O-])NCCC1=CCCCC1	·	0.2	-8.2	2.2	-6.3	2.6	·	·	·	·	·
NNC(=O)c1ccc(CSc2cccc3cccnc23)cc1	·	3.1	-0.5	-6.2	-8.1	2.9	·	·	·	·	·
CCn1cc(C(=O)NCc2ccc3c(c2)OCO3)c(=O)c2cc(F)c(N3CCN(C(=O)c4ccco4)CC3)cc21	0.6	-0.8	-8.9	-4.5	-23.8	14.2	·	·	·	·	·
CCn1c(C)cc(/C=C2/NC(=O)N(c3ccccc3)C2=O)c1C	·	2.4	7.0	-6.4	-12.4	2.7	·	·	·	·	·
O=C(NNc1ccc(C(F)(F)F)cc1[N+](=O)[O-])c1ccc(NS(=O)(=O)c2ccc(F)cc2)cc1	-6.3	0.8	44.6*	37.9	-18.6	-11.6	58.1*	71.6*	61.6*	62.0*	61.9*
Nc1sc(-c2ccccc2)cc1-c1n[nH]c(=S)n1C1CCCCC1	·	0.0	102.0*	1.1	-10.7	·	19.4	18.9	10.5	17.4	24.6*
O=C(/C=C/c1cn(-c2ccccc2)nc1-c1cccnc1)N1CCCC1	·	0.9	27.8*	19.8	-11.8	-1.7	11.9	21.6	11.9	4.4	14.9*
O=C(NC(NC(=S)Nc1cccc(Cl)c1)C(Cl)(Cl)Cl)OCc1ccccc1 (configuration not stated)	-1.3	-0.5	33.2*	15.2	-14.0	-6.9	19.6	34.9	30.2*	27.8*	34.3*
COc1cccc(-c2nnc3sc(-c4ccccc4)nn23)c1	7.3	0.1	0.5	2.0	-27.4	10.5	·	·	·	·	·
Cc1cc(C)cc(NC(=O)CSc2ccc(-c3cccs3)nn2)c1	4.8	1.6	-9.0	-16.1	-8.7	2.1	·	·	·	·	·
CCOC(=O)C(=CNc1cc(C)nn1-c1ccc(C)cc1)C(=O)OCC	13.0	1.5	36.2*	14.6	-2.3	9.1	1.6	-6.6	-6.7	-11.6	-1.6
Nc1c(-c2cccc(Cl)c2)cnn1-c1cccc(C(F)(F)F)c1	0.7	1.1	41.7*	35.9	-14.2	2.1	61.0*	67.9*	61.2*	47.1*	74.5*
O=[N+]([O-])c1ccc(Nc2c3ccccc3nc3ccccc23)cc1	·	5.6	30.6*	25.5	-3.8	-4.5	46.6*	53.9*	35.7*	41.0*	44.6*
Cc1cc(N2CCCCC2)nc(-c2ccc(Br)cc2)n1	·	2.5	1.0	-7.5	1.4	2.9	·	·	·	·	·
C=CCc1ccccc1OCC(O)CN1CCN(c2ccc(C)cc2)CC1 (configuration not stated)	7.1	4.8	43.6*	45.2	-9.9	-4.9	28.5	31.1	54.5*	-0.4	46.6*
OC(CNc1ccccc1)COc1ccc(OCC(O)CNc2ccccc2)cc1 (configuration not stated)	-3.1	0.6	37.0*	38.7	-19.5	-18.7	42.6*	56.6*	44.0*	44.0*	47.5*
CC(C)CN(C(=O)c1cc2ccccc2o1)c1c(N)n(CC(C)C)c(=O)[nH]c1=O	-0.3	-0.5	-16.1	-7.8	-17.8	-1.4	·	·	·	·	·
SMILES	NPY Y2 blocker	S1P4 agonist	NPY-Y2 PAM-ag	NPY-Y1 PAM-ag	S1P4 antagonist	NPY-Y1 antag	NPY-Y2 pot conf	NPY-Y1 potentiator	NPY-Y1 agonist 2	CNGC inh	Y2 agonist ctr
COc1ccc(NC(=S)N/N=C/c2cccn2Cc2ccc(F)cc2)cc1	·	-0.3	41.5*	20.0	-3.1	1.6	16.9	6.5	-1.8	2.0	5.1
CCCCOC(=O)Cn1c(-c2ccccc2)nc2ccccc2c1=O	1.8	0.0	0.9	-4.0	-14.4	4.6	·	·	·	·	·
CC(C)c1nnc(NC(=O)CCC(=O)Nc2ccc3cn[nH]c3c2)s1	·	0.0	38.8*	-3.6	-3.2	·	0.1	-0.9	3.5	5.9	13.4*
CC(C)(C)NC(=O)/C(=C\C=C\c1ccccc1)NC(=O)c1ccc([N+](=O)[O-])cc1	1.4	0.1	3.9	-0.8	-18.3	2.6	·	·	·	·	·
CCOCCCNC(=O)CCCC1=NS(=O)(=O)c2ccccc2N1	1.1	-2.1	-1.6	2.6	-7.3	2.7	·	·	·	·	·
C/C=C/C(=O)N1c2ccc(C)cc2C(C)=CC1(C)C	·	-0.7	97.2*	-26.3	-3.9	·	-9.0	-1.6	-9.7	-10.6	-2.3
O=C1/C(=C/c2ccc(O)c(O)c2)SC(=S)N1Nc1ccccc1	·	-0.3	39.3*	30.5	1.8	-9.1	34.3*	41.0	24.6*	17.7	28.3*
Nc1[nH]nc2c1NN(c1ccc(Cl)cc1Cl)N2	-5.9	0.3	32.2*	36.6	-5.3	-3.6	26.5	29.2	16.7	23.7*	21.0*
Cc1ccc(NS(=O)(=O)c2ccc(C(=O)N3CCN(c4ncccn4)CC3)cc2)cc1	·	2.6	34.8*	8.2	-6.2	-0.7	-4.7	-18.7	-19.8	-9.7	-12.6
O=c1[nH]nc(SCc2ccccc2)n1C1CC2C=CC1C2 (configuration not stated)	·	1.8	-25.3	-12.2	-2.0	·	·	·	·	·	·
O=C(CNC1CC1)Nc1cc(C(F)(F)F)ccc1Cl	·	-0.3	-7.9	12.2	4.2	·	·	·	·	·	·
